Assay results published in ChEMBL document CHEMBL4145530, “Design, synthesis and pharmacological evaluation of N-benzyl-piperidinyl-aryl-acylhydrazone derivatives as donepezil hybrids: Discovery of novel multi-target anti-alzheimer prototype drug candidates” (Eur J Med Chem, 2018).
pIC50, pKi: −log10 of the molar value.

Tested on: not listed separately
Assay: Cytotoxicity against human HepG2 cells assessed as cell viability at 20 to 40 uM after 6 hrs by trypan blue exclusion assay relative to control
Format: cell-based
Settings: read-out: Activity

SMILES	viability at 6 h, 40 µM [%]
COc1cc2c(cc1OC)C(=O)C(CC1CCN(Cc3ccccc3)CC1)C2 (stereo not given) [DONEPEZIL]	> 90
COc1cccc2c1C(=O)c1c(O)c3c(c(O)c1C2=O)C[C@@](O)(C(=O)CO)C[C@@H]3O[C@H]1C[C@H](N)[C@H](O)[C@H](C)O1 [DOXORUBICIN]	> 90

Biological target: Acetylcholinesterase (Electrophorus electricus) (UniProt O42275)
Assay: Inhibition of electric eel AChE at 100 uM using acetylthiocholine iodide as substrate preincubated for 10 mins followed by substrate addition by Ellman's method relative to control
Settings: not given

Sequence of Acetylcholinesterase (Electrophorus electricus) (O42275 24-633 limits assumed): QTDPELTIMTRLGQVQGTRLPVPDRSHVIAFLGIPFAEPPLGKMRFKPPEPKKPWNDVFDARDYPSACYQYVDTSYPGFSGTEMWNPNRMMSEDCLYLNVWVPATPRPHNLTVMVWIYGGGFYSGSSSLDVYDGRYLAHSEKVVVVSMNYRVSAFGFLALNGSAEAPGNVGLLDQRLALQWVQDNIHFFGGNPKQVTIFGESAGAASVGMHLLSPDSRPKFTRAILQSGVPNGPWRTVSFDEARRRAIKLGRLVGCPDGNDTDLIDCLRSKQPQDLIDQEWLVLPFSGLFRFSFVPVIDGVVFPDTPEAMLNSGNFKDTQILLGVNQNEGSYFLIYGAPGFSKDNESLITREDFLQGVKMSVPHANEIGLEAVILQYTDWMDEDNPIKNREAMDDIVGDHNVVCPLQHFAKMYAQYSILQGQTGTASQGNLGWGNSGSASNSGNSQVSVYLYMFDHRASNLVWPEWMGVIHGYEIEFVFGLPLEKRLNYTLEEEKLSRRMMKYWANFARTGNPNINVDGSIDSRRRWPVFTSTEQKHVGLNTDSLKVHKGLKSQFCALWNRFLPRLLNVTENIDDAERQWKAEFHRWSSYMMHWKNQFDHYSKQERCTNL

SMILES	inhibition [%]
O=C(N/N=C/c1ccc(Br)cc1)c1ccc(CN2CCCC(O)C2)cc1 (stereo not given)	> 60
O=C(N/N=C/c1ccc([N+](=O)[O-])cc1)c1ccc(CN2CCCC(O)C2)cc1 (stereo not given)	> 60
CSc1ccc(/C=N/NC(=O)c2ccc(CN3CCCC(O)C3)cc2)cc1 (stereo not given)	> 60
O=C(N/N=C/c1ccc(-n2ccnc2)cc1)c1ccc(CN2CCCC(O)C2)cc1 (stereo not given)	> 60
COc1ccc(/C=N/NC(=O)c2ccc(CN3CCCC(O)C3)cc2)cc1 (stereo not given)	> 60
O=C(N/N=C/c1ccc(N2CCCCC2)cc1)c1ccc(CN2CCCC(O)C2)cc1 (stereo not given)	> 60
O=C(N/N=C/c1ccc(N2CCCC2)cc1)c1ccc(CN2CCCC(O)C2)cc1 (stereo not given)	> 60

Tested on: not listed separately
Assay: Selectivity ratio of IC50 for equine serum BuChE to IC50 for electric eel AChE
Settings: not given
Outline: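 Ellman kinetic assay with Electrophorus electricus AChE (acetylthiocholine) and equine serum BuChE (butyrylthiocholine iodide), […]. Enzyme was preincubated 10 min with DTNB and compound in 0.1 M sodium phosphate, pH 7.4 (final DMSO <0.2%), before substrate was added. A412 was read every 12 s for 5 min at rt to give maximum velocity. IC50 is the geometric mean of 2–3 curves, each 6 concentrations in triplicate. Selectivity is IC50 BuChE/IC50 AChE.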

SMILES	Ratio IC50
O=C(N/N=C/c1ccc([N+](=O)[O-])cc1)c1ccc(CN2CCCC(O)C2)cc1 (stereo not given)	12.5
CSc1ccc(/C=N/NC(=O)c2ccc(CN3CCCC(O)C3)cc2)cc1 (stereo not given)	5.7
O=C(N/N=C/c1ccc(-n2ccnc2)cc1)c1ccc(CN2CCCC(O)C2)cc1 (stereo not given)	1.8
COc1ccc(/C=N/NC(=O)c2ccc(CN3CCCC(O)C3)cc2)cc1 (stereo not given)	7
O=C(N/N=C/c1ccc(N2CCCCC2)cc1)c1ccc(CN2CCCC(O)C2)cc1 (stereo not given)	5.3

Tested on: Mus musculus
Assay: Anti-inflammatory activity in Swiss mouse assessed as reduction in carrageenan-induced paw edema by measuring paw volume […] po pretreated for 1 hr followed by carrageenan injection and measured after 1 to 5 hrs by plethysmometric method (reference value: 67.73 +/- 4.2 uL)
Format: functional
Settings: not given
Outline: (§1)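 Male Swiss mice (22–28 g) were fasted overnight and dosed orally with vehicle (2% DMSO in sterile saline), compound or indomethacin 1 h before intraplantar carrageenan. Groups (n=10) were matched on basal paw volume. Right hind paw volume was read by plethysmometer at 1, 3 and 5 h and expressed as change from basal.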

SMILES	Activity [µL]
COc1ccc(/C=N/NC(=O)c2ccc(CN3CCCC(O)C3)cc2)cc1 (stereo not given)	25.71

Tested on: Mus musculus
Assay: Anti-inflammatory activity in po dosed Swiss mouse assessed as reduction in carrageenan-induced paw edema pretreated for 1 hr followed by carrageenan injection and measured after 1 to 5 hrs by plethysmometric method
Format: functional
Settings: read-out: ID50 (the source's name)
Outline: as §1

SMILES	ED50 [µmol/kg]
COc1ccc(/C=N/NC(=O)c2ccc(CN3CCCC(O)C3)cc2)cc1 (stereo not given)	68.3

Biological target: T1, Acetylcholinesterase (Electrophorus electricus, UniProt O42275)
Assay: Non-competitive inhibition of electric eel AChE using acetylthiocholine iodide as substrate preincubated for 10 mins followed by substrate addition by Ellman's method
Settings: not given
Outline: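 Substrate-competition kinetics with E. electricus AChE by Ellman's method: 10 min enzyme–DTNB–compound preincubation in 0.1 M phosphate, pH 7.4, then acetylthiocholine; A412 was read every 12 s for 5 min at rt. Three independent data sets, each in triplicate, were averaged and fitted to a simple noncompetitive model. That model was compared with mixed linear inhibition by AICc probability ratio.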

T1 sequence (O42275 whole entry): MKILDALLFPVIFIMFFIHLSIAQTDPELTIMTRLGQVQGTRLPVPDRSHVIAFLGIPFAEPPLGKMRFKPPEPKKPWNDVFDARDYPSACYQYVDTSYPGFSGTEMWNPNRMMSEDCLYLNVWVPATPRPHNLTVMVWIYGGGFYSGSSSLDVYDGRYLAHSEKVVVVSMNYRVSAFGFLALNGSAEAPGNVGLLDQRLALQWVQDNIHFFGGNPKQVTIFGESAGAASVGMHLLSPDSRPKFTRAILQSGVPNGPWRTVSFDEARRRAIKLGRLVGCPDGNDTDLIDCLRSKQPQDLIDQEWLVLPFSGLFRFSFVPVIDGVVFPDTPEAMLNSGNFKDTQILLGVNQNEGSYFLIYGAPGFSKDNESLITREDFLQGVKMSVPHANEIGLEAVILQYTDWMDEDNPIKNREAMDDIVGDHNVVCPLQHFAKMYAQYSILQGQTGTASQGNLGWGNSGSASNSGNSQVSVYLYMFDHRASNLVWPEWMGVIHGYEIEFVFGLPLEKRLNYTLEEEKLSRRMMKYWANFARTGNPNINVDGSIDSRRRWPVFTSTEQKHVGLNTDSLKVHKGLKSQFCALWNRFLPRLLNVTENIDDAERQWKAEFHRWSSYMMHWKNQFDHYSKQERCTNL

SMILES	pKi
O=C(N/N=C/c1ccc([N+](=O)[O-])cc1)c1ccc(CN2CCCC(O)C2)cc1 (stereo not given)	5.61
CSc1ccc(/C=N/NC(=O)c2ccc(CN3CCCC(O)C3)cc2)cc1 (stereo not given)	5.07
O=C(N/N=C/c1ccc(-n2ccnc2)cc1)c1ccc(CN2CCCC(O)C2)cc1 (stereo not given)	4.68
COc1ccc(/C=N/NC(=O)c2ccc(CN3CCCC(O)C3)cc2)cc1 (stereo not given)	4.94
O=C(N/N=C/c1ccc(N2CCCCC2)cc1)c1ccc(CN2CCCC(O)C2)cc1 (stereo not given)	5.01

Tested on: Mus musculus
Assay: Antinociceptive activity in formalin-induced Swiss mouse model of hyperalgesia assessed as time spent licking the injected paw in last phase at […], po pretreated for 1 hr followed by formalin injection and measured at 20 to 30 mins (reference value: 135.8 +/- 10.7 secs)
Format: functional
Settings: not given

SMILES	Time [s]
COc1ccc(/C=N/NC(=O)c2ccc(CN3CCCC(O)C3)cc2)cc1 (stereo not given)	15.86
O=C(N/N=C/c1ccc(N2CCCCC2)cc1)c1ccc(CN2CCCC(O)C2)cc1 (stereo not given)	110

Biological target: Cholinesterase (Equus caballus) (UniProt P81908)
Assay: (§2) Inhibition of […] preincubated for 10 mins followed by substrate addition by Ellman's method
Settings: not given

Sequence of Cholinesterase (Equus caballus) (P81908 whole entry): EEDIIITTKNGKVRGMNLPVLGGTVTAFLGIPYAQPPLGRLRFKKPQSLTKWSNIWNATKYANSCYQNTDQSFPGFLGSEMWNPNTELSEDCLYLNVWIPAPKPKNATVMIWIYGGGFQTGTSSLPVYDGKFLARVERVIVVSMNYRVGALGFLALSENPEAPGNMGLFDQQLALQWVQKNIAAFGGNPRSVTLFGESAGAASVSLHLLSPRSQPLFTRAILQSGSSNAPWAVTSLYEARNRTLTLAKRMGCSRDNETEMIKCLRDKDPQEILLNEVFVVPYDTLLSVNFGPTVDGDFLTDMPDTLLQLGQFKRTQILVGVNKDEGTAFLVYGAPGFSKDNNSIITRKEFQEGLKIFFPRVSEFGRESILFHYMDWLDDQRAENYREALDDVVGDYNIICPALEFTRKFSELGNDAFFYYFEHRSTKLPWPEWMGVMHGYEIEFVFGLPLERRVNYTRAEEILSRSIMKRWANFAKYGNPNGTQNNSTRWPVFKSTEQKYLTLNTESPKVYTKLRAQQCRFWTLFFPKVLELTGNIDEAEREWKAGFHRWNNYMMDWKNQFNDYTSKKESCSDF

SMILES	inhibition
O=C(N/N=C/c1ccc([N+](=O)[O-])cc1)c1ccc(CN2CCCC(O)C2)cc1 (stereo not given)	Dose-dependent effect
CSc1ccc(/C=N/NC(=O)c2ccc(CN3CCCC(O)C3)cc2)cc1 (stereo not given)	Dose-dependent effect
O=C(N/N=C/c1ccc(-n2ccnc2)cc1)c1ccc(CN2CCCC(O)C2)cc1 (stereo not given)	Dose-dependent effect
COc1ccc(/C=N/NC(=O)c2ccc(CN3CCCC(O)C3)cc2)cc1 (stereo not given)	Dose-dependent effect
O=C(N/N=C/c1ccc(N2CCCCC2)cc1)c1ccc(CN2CCCC(O)C2)cc1 (stereo not given)	Dose-dependent effect

Biological target: Cholinesterase (Equus caballus, UniProt P81908)
Assay: as §2
Settings: not given

Sequence of Cholinesterase (P81908 whole entry): as above

SMILES	pIC50
O=C(N/N=C/c1ccc([N+](=O)[O-])cc1)c1ccc(CN2CCCC(O)C2)cc1 (stereo not given)	4.47
CSc1ccc(/C=N/NC(=O)c2ccc(CN3CCCC(O)C3)cc2)cc1 (stereo not given)	4.23
O=C(N/N=C/c1ccc(-n2ccnc2)cc1)c1ccc(CN2CCCC(O)C2)cc1 (stereo not given)	4.40
COc1ccc(/C=N/NC(=O)c2ccc(CN3CCCC(O)C3)cc2)cc1 (stereo not given)	4.04
O=C(N/N=C/c1ccc(N2CCCCC2)cc1)c1ccc(CN2CCCC(O)C2)cc1 (stereo not given)	4.24

Tested on: Mus musculus
Assay: Antinociceptive activity in carrageenan-induced Swiss mouse model of mechanical hyperalgesia assessed as mechanical hyperalgesic index pretreated orally for 1 hr followed by carrageenan challenge by Von Frey filament assay
Format: functional
Settings: not given
Outline: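 Swiss mice were placed in wire-screen acrylic boxes 60 min before testing. Vehicle, compound or indomethacin was given orally 1 h before intraplantar carrageenan. Mechanical threshold was found by the von Frey up-and-down method, with at least 6 trials at 10 s intervals, raising filament mass until paw withdrawal. Results are given as threshold in grams; n=8.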

SMILES	Activity_index
O=C(N/N=C/c1ccc(Br)cc1)c1ccc(CN2CCCC(O)C2)cc1 (stereo not given)	235.8
O=C(N/N=C/c1ccc([N+](=O)[O-])cc1)c1ccc(CN2CCCC(O)C2)cc1 (stereo not given)	320.1
CSc1ccc(/C=N/NC(=O)c2ccc(CN3CCCC(O)C3)cc2)cc1 (stereo not given)	260.3
COc1ccc(/C=N/NC(=O)c2ccc(CN3CCCC(O)C3)cc2)cc1 (stereo not given)	161.1
O=C(N/N=C/c1ccc(N2CCCCC2)cc1)c1ccc(CN2CCCC(O)C2)cc1 (stereo not given)	64.56
O=C(N/N=C/c1ccc(N2CCCC2)cc1)c1ccc(CN2CCCC(O)C2)cc1 (stereo not given)	206.4

Biological target: T1, Acetylcholinesterase
Assay: (§3) Inhibition of electric eel AChE using acetylthiocholine iodide as substrate preincubated for 10 mins followed by substrate addition by Ellman's method
Settings: not given

SMILES	pIC50
O=C(N/N=C/c1ccc(Br)cc1)c1ccc(CN2CCCC(O)C2)cc1 (stereo not given)	4.92
O=C(N/N=C/c1ccc([N+](=O)[O-])cc1)c1ccc(CN2CCCC(O)C2)cc1 (stereo not given)	5.57
CSc1ccc(/C=N/NC(=O)c2ccc(CN3CCCC(O)C3)cc2)cc1 (stereo not given)	4.98
O=C(N/N=C/c1ccc(-n2ccnc2)cc1)c1ccc(CN2CCCC(O)C2)cc1 (stereo not given)	4.66
COc1ccc(/C=N/NC(=O)c2ccc(CN3CCCC(O)C3)cc2)cc1 (stereo not given)	4.88
O=C(N/N=C/c1ccc(N2CCCCC2)cc1)c1ccc(CN2CCCC(O)C2)cc1 (stereo not given)	4.96
O=C(N/N=C/c1ccc(N2CCCC2)cc1)c1ccc(CN2CCCC(O)C2)cc1 (stereo not given)	4.83

Biological target: Acetylcholinesterase (Electrophorus electricus) (UniProt O42275)
Assay: as §3
Settings: not given

SMILES	inhibition
O=C(N/N=C/c1ccc(Br)cc1)c1ccc(CN2CCCC(O)C2)cc1 (stereo not given)	Dose-dependent effect
O=C(N/N=C/c1ccc([N+](=O)[O-])cc1)c1ccc(CN2CCCC(O)C2)cc1 (stereo not given)	Dose-dependent effect
CSc1ccc(/C=N/NC(=O)c2ccc(CN3CCCC(O)C3)cc2)cc1 (stereo not given)	Dose-dependent effect
O=C(N/N=C/c1ccc(-n2ccnc2)cc1)c1ccc(CN2CCCC(O)C2)cc1 (stereo not given)	Dose-dependent effect
COc1ccc(/C=N/NC(=O)c2ccc(CN3CCCC(O)C3)cc2)cc1 (stereo not given)	Dose-dependent effect
O=C(N/N=C/c1ccc(N2CCCCC2)cc1)c1ccc(CN2CCCC(O)C2)cc1 (stereo not given)	Dose-dependent effect
O=C(N/N=C/c1ccc(N2CCCC2)cc1)c1ccc(CN2CCCC(O)C2)cc1 (stereo not given)	Dose-dependent effect

Tested on: Mus musculus
Assay: Antinociceptive activity in formalin-induced Swiss mouse model of hyperalgesia assessed as time spent licking the injected paw in early phase at 100 mM/kg, po pretreated for 1 hr followed by formalin injection and measured up to 5 mins (reference value: 74 +/- 7.7 secs)
Format: functional
Settings: not given

SMILES	Time [s]
COc1ccc(/C=N/NC(=O)c2ccc(CN3CCCC(O)C3)cc2)cc1 (stereo not given)	13.29
O=C(N/N=C/c1ccc(N2CCCCC2)cc1)c1ccc(CN2CCCC(O)C2)cc1 (stereo not given)	19.63
